Reference: ChEMBL document CHEMBL1833955, “Optimization of (arylpiperazinylbutyl)oxindoles exhibiting selective 5-HT₇ receptor antagonist activity” (J Med Chem, 2011)

Experiments:
[1] = Plasma concentration in NMRI mouse at 10 mg/kg, ip after 30 mins by HPLC-MS/MS analysis; format: ADME, organism-based; set-up: dose 10 mg/kg, route intraperitoneal
Procedure, shortened: (§1)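 Male NMRI mice, 25–30 g, given four compounds together ip as a cassette suspension in 0.4% methyl cellulose (n = 3/dose). After 30 min, vena cava blood and brain collected. Brain homogenised in 4 volumes of water; samples extracted with acetonitrile–water 3:1 and analysed by gradient HPLC-MS/MS against spiked calibrators. Brain/plasma given as percentage.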

[2] = Selectivity ratio of Ki for 5-HT1A receptor in rat frontal cortex membrane to Ki for human 5-HT7 receptor; format: cell membranes
[3] = Plasma concentration in NMRI mouse at 1 mg/kg, ip after 30 mins by HPLC-MS/MS analysis; format: ADME, organism-based; set-up: dose 1 mg/kg, route intraperitoneal; procedure, shortened: as §1
[4] = Drug level in NMRI mouse brain at 10 mg/kg, ip after 30 mins by HPLC/MS/MS analysis; format: ADME, organism-based; set-up: dose 10 mg/kg, route intraperitoneal; details: read-out: Drug uptake; procedure, shortened: as §1
[5] = Metabolic stability in human liver microsomes after 60 mins by HPLC-MS/MS analysis; format: ADME, Microsome; details: read-out: Stability
Procedure, shortened: (§2)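 Test compound at 100 nM final incubated with rat or human liver microsomes (0.33 mg/mL) at 37 °C for 0, 5, 15, 30 and 60 min. Buffer Tris-HCl pH 7.4 with Mg2+ and BSA. Reaction started with NADPH and stopped with ice-cold MeOH. Parent compound measured by HPLC-MS/MS, positive-ion MRM.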

[6] = target: T1, Adrenergic receptor alpha-1 (Rattus norvegicus, UniProt P15823+P23944+P43140); assay: Displacement of [3H]prazosin from alpha1-adrenergic receptor in rat frontal cortex membrane after 45 mins by scintillation spectrometry; format: cell membranes
T1 sequence (P15823 whole entry): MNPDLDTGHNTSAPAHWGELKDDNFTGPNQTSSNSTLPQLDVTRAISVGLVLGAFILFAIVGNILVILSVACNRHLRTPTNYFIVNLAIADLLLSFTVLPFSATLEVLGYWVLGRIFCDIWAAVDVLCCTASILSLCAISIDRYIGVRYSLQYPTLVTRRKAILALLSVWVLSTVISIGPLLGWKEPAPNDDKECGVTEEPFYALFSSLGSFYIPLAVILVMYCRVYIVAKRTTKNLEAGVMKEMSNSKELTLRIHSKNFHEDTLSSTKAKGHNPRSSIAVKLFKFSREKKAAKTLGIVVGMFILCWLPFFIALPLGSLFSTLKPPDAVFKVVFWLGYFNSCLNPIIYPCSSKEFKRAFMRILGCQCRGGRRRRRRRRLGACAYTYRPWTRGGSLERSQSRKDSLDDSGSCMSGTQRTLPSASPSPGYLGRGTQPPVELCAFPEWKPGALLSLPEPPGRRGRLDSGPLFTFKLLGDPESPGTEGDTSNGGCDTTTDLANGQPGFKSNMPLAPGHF
T1 sequence (P23944 whole entry): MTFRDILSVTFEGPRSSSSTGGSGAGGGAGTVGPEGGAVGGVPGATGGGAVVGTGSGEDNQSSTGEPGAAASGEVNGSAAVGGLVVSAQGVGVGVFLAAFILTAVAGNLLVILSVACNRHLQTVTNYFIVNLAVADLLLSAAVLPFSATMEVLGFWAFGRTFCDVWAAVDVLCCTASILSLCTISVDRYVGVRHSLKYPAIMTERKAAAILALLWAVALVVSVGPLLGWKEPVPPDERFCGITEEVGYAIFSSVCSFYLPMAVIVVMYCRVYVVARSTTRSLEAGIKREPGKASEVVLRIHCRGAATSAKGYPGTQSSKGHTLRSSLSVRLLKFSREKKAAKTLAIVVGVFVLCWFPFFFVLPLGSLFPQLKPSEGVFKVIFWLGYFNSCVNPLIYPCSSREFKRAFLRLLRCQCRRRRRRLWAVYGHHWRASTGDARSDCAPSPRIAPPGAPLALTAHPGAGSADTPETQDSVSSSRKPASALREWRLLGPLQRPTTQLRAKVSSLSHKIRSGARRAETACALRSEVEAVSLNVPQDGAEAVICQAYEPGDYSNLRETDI
T1 sequence (P43140 whole entry): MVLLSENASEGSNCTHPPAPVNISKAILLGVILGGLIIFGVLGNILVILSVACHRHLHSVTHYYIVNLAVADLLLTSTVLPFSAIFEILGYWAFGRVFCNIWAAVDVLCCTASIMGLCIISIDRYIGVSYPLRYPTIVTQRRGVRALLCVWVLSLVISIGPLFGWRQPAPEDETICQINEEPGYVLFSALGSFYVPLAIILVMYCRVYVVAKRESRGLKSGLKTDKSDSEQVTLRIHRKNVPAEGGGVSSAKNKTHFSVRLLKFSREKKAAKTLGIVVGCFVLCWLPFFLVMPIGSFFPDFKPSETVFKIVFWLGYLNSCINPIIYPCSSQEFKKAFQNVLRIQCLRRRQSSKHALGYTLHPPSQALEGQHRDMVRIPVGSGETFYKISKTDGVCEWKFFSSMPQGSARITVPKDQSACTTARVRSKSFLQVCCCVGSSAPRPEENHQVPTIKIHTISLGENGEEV
Procedure, shortened: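 Rat frontal cortex tissue frozen on dry ice, homogenised in 50 mM Tris-HCl pH 7.7 and washed by centrifugation. [3H]prazosin at 0.6 nM; 10 μM prazosin defines nonspecific binding. 45 min at 25 °C, GF/B filtration, scintillation counting. Triplicates; Ki from two nine-concentration curves fitted to a single-site model.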

[7] = Selectivity ratio of Ki for alpha1-adrenergic receptor in rat frontal cortex membrane to Ki for human 5-HT7 receptor; format: cell membranes
[8] = Drug level in NMRI mouse brain at 1 mg/kg, ip after 30 mins by HPLC/MS/MS analysis; format: ADME, organism-based; set-up: dose 1 mg/kg, route intraperitoneal; details: read-out: Drug uptake; procedure, shortened: as §1
[9] = system: Mus musculus; assay: Antidepressant activity in ip dosed NMRI mouse assessed as decrease in immobility time administered 30 mins prior to test measured last 4 mins of 6 mins testing period by forced swimming test; format: functional; details: read-out: MED
Procedure, shortened: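 Mice given drug or vehicle ip 30 min before test. Each mouse placed in a 17.7 cm high, 12 cm diameter glass cylinder holding 25 °C water to 12.5 cm depth, four mice at a time. Immobility (floating, only movements keeping head above water) timed over the last 4 min of a 6 min session.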

[10] = target: T2, 5-hydroxytryptamine receptor 1A (Rattus norvegicus) (UniProt P19327); assay: Displacement of [3H]8-OH-DPAT from 5-HT1A receptor in rat frontal cortex membrane at 10^-7 M after 45 mins by scintillation counting; format: cell membranes
T2 sequence (whole entry): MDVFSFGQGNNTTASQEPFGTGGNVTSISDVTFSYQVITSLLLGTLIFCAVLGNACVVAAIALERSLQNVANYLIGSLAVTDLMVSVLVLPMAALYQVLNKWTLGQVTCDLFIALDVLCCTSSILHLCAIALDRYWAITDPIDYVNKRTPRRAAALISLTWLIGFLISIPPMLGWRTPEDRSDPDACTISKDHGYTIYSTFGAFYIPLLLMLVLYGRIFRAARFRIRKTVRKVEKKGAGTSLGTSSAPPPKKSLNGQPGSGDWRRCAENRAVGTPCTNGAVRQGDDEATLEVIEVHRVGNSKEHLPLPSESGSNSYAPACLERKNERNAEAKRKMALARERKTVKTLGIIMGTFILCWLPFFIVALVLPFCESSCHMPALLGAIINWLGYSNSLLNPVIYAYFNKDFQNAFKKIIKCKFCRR

[11] = Plasma concentration in NMRI mouse at 3 mg/kg, ip after 30 mins by HPLC-MS/MS analysis; format: ADME, organism-based; set-up: dose 3 mg/kg, route intraperitoneal; procedure, shortened: as §1
[12] = Metabolic stability in rat liver microsomes after 60 mins by HPLC-MS/MS analysis; format: ADME, Microsome; details: read-out: Stability; procedure, shortened: as §2
[13] = Drug level in NMRI mouse brain at 3 mg/kg, ip after 30 mins by HPLC/MS/MS analysis; format: ADME, organism-based; set-up: dose 3 mg/kg, route intraperitoneal; details: read-out: Drug uptake; procedure, shortened: as §1
[14] = target: 5-hydroxytryptamine receptor 7 (Homo sapiens, UniProt P34969); assay: Displacement of [3H]CT from human 5-HT7 receptor expressed in CHO cells by scintillation spectrometry; format: cell-based
Procedure, shortened: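 Cloned human 5-HT7 receptor from CHO cells, run under the supplier's recommended conditions with [3H]CT. Nonspecific binding with 25 μM clozapine. Ended by GF/C filtration, then scintillation counting. Ki taken from two nine-concentration displacement curves run in triplicate, single-site fit.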

[15] = system: Mus musculus; assay: Anxiolytic activity in ip dosed NMRI mouse assessed as behavioral activity administered 30 mins prior to test measured up to 5 mins by light-dark test; format: functional; details: read-out: MED
Procedure, shortened: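 Male NMRI mice, 25–33 g, housed in the dark, dosed ip 30 min before test. Each mouse placed in the centre of the lit side of an automated two-compartment chamber under a 2-lx light. Activity recorded for 5 min: time in each area, transitions, horizontal and vertical activity. Means ± SEM, one-way ANOVA with Duncan's test; MED reported.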

[16] = target: T3, 5-hydroxytryptamine receptor 1A (Rattus norvegicus, UniProt P19327); assay: Displacement of [3H]8-OH-DPAT from 5-HT1A receptor in rat frontal cortex membrane after 45 mins by scintillation counting; format: cell membranes
T3 sequence (P19327 whole entry): T2 sequence (whole entry)
Procedure, shortened: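 Membranes from adult rat frontal cortex, prepared in 50 mM Tris-HCl pH 7.7 with washes and a 37 °C preincubation. Incubation buffer: 6.66 mM CaCl2, 16.66 μM pargyline, 0.166% ascorbic acid. Ligand 1.5 nM [3H]8-OH-DPAT; 10 μM 5-HT defines nonspecific binding. 45 min at 25 °C, GF/B filtration, scintillation counting. Triplicates; Ki from two nine-point curves, single-site fit.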

Sequence of 5-hydroxytryptamine receptor 7 (P34969 whole entry): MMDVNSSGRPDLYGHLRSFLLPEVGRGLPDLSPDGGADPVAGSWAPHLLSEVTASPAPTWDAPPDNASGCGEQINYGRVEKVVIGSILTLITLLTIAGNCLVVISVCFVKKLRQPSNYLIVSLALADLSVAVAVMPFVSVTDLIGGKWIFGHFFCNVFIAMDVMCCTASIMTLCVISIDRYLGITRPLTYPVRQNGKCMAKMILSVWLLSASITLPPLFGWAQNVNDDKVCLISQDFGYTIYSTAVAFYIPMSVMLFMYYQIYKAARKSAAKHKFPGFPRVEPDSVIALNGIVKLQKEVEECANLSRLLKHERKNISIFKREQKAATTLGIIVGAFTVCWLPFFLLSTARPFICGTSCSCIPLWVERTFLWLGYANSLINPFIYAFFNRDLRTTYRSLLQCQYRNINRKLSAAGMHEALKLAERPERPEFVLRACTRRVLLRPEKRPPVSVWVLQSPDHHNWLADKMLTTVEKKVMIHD

| Structure (SMILES) | concentration at 0.5 h [1] | Ratio Ki [2] | concentration at 0.5 h [3] | concentration at 0.5 h [4] | remaining at 1 h [5] | Ki [6] | Ratio Ki [7] | concentration at 0.5 h [8] | minimal effective dose [9] | inhibition [10] | concentration at 0.5 h [11] | remaining at 1 h [12] | concentration at 0.5 h [13] | Ki [14] | minimal effective dose [15] | Ki [16] |
| --- | --- | --- | --- | --- | --- | --- | --- | --- | --- | --- | --- | --- | --- | --- | --- | --- |
| CCC1(CCCCN2CCN(c3ccc(F)cc3)CC2)C(=O)Nc2ccccc21 (centres undefined) | 0.168 µM | > 100 | 0.034 µM | 0.364 µM | 34% | 0.039 µM | 91 | 0.062 µM | > 10 mg/kg | 10% | 0.178 µM | 8% | 0.431 µM |  |  |  |
| CCC1(CCCCN2CCN(c3ccc(Cl)cc3)CC2)C(=O)Nc2ccc(Cl)cc21 (centres undefined) | 0.008 µM | > 100 | 0.01 µM | 0.027 µM | 23% | 0.175 µM | 159 | 0.017 µM | > 10 mg/kg | 0% | 0.014 µM | 21% | 0.023 µM | 0.0011 µM |  |  |
| CCC1(CCCCN2CCN(c3ccc(Cl)cc3)CC2)C(=O)Nc2cc(F)ccc21 (centres undefined) | 0.177 µM | > 100 | 0.046 µM | 0.135 µM | 29% | 0.215 µM | 272 | 0.033 µM |  | 9% | 0.13 µM | 9% | 0.099 µM |  | > 10 mg/kg |  |
| CCC1(CCCCN2CCN(c3ccc(Cl)cc3)CC2)C(=O)Nc2ccc(F)cc21 (centres undefined) | 0.271 µM | > 100 | 0.044 µM | 0.342 µM | 36% | 0.19 µM | 68 | 0.051 µM |  | 9% | 0.211 µM | 17% | 0.186 µM |  | > 10 mg/kg |  |
| O=C1Nc2ccccc2C1CCCCN1CCN(c2cccc(Cl)c2)CC1 (centres undefined) | 0.744 µM | 135 | 0.021 µM | 4.31 µM | 39% | 0.026 µM | 53 | 0.216 µM |  |  | 0.114 µM | 9% | 0.827 µM |  | > 10 mg/kg | 0.066 µM |
| CCC1(CCCCN2CCN(c3ccc(Cl)cc3)CC2)C(=O)Nc2ccccc21 (centres undefined) | 0.399 µM | > 100 | 0.07 µM | 0.379 µM | 34% | 0.093 µM | 245 | 0.042 µM |  | 11% | 0.245 µM | 9% | 0.141 µM |  | > 10 mg/kg |  |
